SMILES strings stand for the structures.

The test system of one experiment is muscarinic receptor M1. The experiment is described as follows: Radioligand binding assay. The settings on record: no significant affinity up to 10 μM.
Experiment [1] has as its target muscarinic acetylcholine receptor (mAchR) M5 (Homo sapiens, UniProt P08912). The experiment is described as follows: Radioligand binding assay.
In experiment [2] the test system is muscarinic M3 receptor. The experiment is described as follows: Functional assay, agonist activity on M3. The format is cell-based.
Another experiment deals with muscarinic receptor M4. The experiment is described as follows: Radioligand binding assay. The settings on record: no significant affinity up to 10 μM.
In experiment [3] the test system is M5. The experiment is described as follows: Tango assay, agonist activity on M5. It is filed as cell-based.
Experiment [4] has as its system M5. As to the kind of experiment: Functional assay, antagonist activity on M5. It is filed as cell-based.
Experiment [5] concerns muscarinic M3 receptor. The experiment is described as follows: Radioligand binding assay.
The next experiment deals with muscarinic receptor M2. As to the kind of experiment: Radioligand binding assay. The settings on record: no significant affinity up to 10 μM.
Another experiment deals with nAchR α3β4 (Rattus norvegicus, UniProt P04757+P12392). As to the kind of experiment: Radioligand binding assay. The settings on record: for ligand efficiency (LE): calculated from Ki.
The target of another experiment is 5-HT3 receptor. The settings on record: antagonist; cited from earlier work.
A further experiment concerns the target 5-HT1B receptor. The settings on record: agonist; cited from earlier work.
For another experiment, the target named is 5-HT1A receptor. The settings on record: agonist; cited from earlier work.
A further experiment addresses 5-HT2 receptor. The settings on record: agonist; cited from earlier work.
The target in experiment [6] is metabotropic glutamate receptor 2. The settings on record: cited from earlier work.
The target in experiment [7] is metabotropic glutamate receptor 3. The settings on record: cited from earlier work.
The subject of experiment [8] is vesicular acetylcholine transporter. The settings on record: cited from earlier work.
The next experiment deals with HIV type 1 protease. The settings on record: cited from earlier work.
For experiment [9], the target named is muscarinic acetylcholine receptor M2. The settings on record: cited from earlier work.
Experiment [10] addresses muscarinic acetylcholine receptor M1. The settings on record: cited from earlier work.
A further experiment concerns carbonic anhydrase II. The settings on record: cited from earlier work.
For experiment [11], the system named is inducible human nitric-oxide synthase. The settings on record: cited from earlier work.
Experiment [12] has as its system brain human nitric-oxide synthase. The settings on record: cited from earlier work.
The subject of experiment [13] is endothelial human nitric-oxide synthase. The settings on record: cited from earlier work.
Another experiment concerns the target histamine H3 receptor. The settings on record: cited from earlier work.
Another experiment concerns the target σ opioid receptor. The settings on record: cited from earlier work.
The test system of experiment [14] is human sodium/glucose cotransporter 1. The settings on record: cited from earlier work.
For experiment [15], the system named is human sodium/glucose cotransporter 2. The settings on record: cited from earlier work.
A further experiment has as its target nAchR α4β4 (Rattus norvegicus, UniProt P09483+P12392). As to the kind of experiment: Radioligand binding assay. Put shortly:
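Ki from radioligand binding run by the NIMH PDSP protocols. Ligand efficiency derived from Ki as LE = −RT(lnKi)/Nheavy ≈ −1.373 log10Ki/Nheavy. R is the gas constant, T is the experimental temperature in Kelvin, and Nheavy is the heavy-atom count. LE is expressed in kcal/mol/heavy atom.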

Experiment [16] concerns the target human nicotinic acetylcholine receptor (nAchR) α2β4. As to the kind of experiment: Radioligand binding assay.

nAchR α3β4, sequence (P04757 26-499): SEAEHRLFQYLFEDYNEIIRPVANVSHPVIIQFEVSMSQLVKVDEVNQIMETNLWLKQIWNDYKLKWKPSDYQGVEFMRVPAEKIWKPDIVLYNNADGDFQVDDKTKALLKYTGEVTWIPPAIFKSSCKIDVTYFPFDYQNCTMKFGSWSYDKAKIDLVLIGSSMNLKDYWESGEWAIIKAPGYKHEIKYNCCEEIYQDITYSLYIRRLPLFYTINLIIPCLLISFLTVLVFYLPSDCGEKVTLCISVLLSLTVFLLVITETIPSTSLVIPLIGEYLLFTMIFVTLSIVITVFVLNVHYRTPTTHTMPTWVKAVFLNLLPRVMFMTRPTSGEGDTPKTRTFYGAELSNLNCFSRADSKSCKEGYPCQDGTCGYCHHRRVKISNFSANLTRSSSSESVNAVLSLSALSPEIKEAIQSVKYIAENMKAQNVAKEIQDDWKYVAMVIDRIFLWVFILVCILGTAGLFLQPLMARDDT
nAchR α3β4, sequence (P12392 21-495): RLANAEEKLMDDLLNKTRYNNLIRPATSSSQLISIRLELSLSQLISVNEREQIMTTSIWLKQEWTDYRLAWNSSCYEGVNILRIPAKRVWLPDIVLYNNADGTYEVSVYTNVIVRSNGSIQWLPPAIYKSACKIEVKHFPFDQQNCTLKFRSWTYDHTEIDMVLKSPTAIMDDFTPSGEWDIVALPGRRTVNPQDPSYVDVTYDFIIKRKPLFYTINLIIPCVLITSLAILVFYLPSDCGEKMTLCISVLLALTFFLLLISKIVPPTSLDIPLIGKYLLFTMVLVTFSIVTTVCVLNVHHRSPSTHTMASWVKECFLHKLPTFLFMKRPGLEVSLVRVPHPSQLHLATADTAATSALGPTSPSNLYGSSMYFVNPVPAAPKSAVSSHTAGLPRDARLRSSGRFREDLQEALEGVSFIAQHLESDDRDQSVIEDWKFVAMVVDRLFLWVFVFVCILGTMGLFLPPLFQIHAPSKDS
muscarinic acetylcholine receptor (mAchR) M5, sequence (P08912 whole entry): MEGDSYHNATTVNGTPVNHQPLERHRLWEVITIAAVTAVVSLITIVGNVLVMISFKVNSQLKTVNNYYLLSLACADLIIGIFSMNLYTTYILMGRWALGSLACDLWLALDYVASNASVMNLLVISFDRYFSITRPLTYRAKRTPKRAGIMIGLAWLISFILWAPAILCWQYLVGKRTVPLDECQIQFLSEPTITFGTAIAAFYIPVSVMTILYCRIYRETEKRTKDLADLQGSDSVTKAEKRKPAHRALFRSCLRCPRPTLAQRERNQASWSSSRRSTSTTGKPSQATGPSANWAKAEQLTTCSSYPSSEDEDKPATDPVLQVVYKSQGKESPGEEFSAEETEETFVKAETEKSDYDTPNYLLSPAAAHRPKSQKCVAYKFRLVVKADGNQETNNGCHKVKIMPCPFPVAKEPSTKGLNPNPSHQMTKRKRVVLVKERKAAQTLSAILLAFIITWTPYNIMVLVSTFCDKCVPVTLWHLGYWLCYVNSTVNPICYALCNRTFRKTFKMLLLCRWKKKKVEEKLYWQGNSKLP
nAchR α4β4, sequence (P09483 31-630): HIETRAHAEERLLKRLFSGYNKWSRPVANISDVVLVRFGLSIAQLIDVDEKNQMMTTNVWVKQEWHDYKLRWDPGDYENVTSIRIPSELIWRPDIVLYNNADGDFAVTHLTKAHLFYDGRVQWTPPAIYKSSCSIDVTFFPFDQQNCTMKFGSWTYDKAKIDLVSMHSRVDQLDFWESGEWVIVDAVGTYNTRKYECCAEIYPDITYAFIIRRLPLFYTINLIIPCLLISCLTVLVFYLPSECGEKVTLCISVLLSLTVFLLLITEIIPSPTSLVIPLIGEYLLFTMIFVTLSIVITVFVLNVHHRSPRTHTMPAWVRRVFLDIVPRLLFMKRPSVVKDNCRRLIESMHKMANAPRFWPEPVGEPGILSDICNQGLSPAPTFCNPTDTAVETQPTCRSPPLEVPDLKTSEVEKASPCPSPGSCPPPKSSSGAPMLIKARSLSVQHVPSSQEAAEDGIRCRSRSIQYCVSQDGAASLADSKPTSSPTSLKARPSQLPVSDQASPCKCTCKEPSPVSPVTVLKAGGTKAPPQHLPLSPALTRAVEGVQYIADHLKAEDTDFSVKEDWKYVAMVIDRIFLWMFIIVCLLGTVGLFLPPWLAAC
nAchR α4β4, sequence (P12392 21-495): as the sequence (P12392 21-495) above

With `CCC(=O)OC1(c2ccccc2)CCN(C)CC1C` (stereo not shown) [Alphaprodine], the affinity in the experiment with muscarinic receptor M1, in the experiment on muscarinic receptor M4, in the experiment on muscarinic M3 receptor [5] (no significant affinity up to 10 μM) and in the experiment on muscarinic receptor M2 was above 10 µM each time. Also, the affinity in experiment [1], expressed as Ki, was 771 nM. For the same compound, in experiment [1] (calculated from Ki), the “ligand efficiency (LE)” value is listed as 0.442 kcal/mol/heavy atom. The “agonist activity on M3” value in the experiment with muscarinic M3 receptor [2] is “no agonist activity”. For the same compound, in the experiment with M5 [3], the “agonist activity on M5” value is on record as “no agonist activity”. In the experiment with M5 [4], the “antagonist activity on M5” value was “antagonist”. Besides, in the experiment with muscarinic M3 receptor [5], the “binding to M3” value is “did not bind”.
`Clc1cccc(SC2CCNCC2)n1` [Anpirtoline]: the inhibition constant Ki (in general, a measure of affinity in units of concentration, obtained from inhibition or displacement) on nAchR α3β4 is 3410 nM; on 5-HT3 receptor it was 30 nM; on 5-HT1B receptor, 28 nM; at 5-HT1A receptor, 150 nM; at 5-HT2 receptor it was 1490 nM. Moreover, the “ligand efficiency (LE)” value on nAchR α3β4 is reported as 0.536 kcal/mol/heavy atom.
Regarding `N[C@@]1(C(=O)O)CS[C@H]2[C@H](C(=O)O)[C@H]21` [CHEMBL8839], the Ki in [6] was 40.6 nM; in experiment [7] it was 4.7 nM.
Regarding `OC1CCCCC1N1CCC(C2CCN(C3CCCCC3O)CC2)CC1` (stereo not shown) [CHEMBL20429], the affinity in experiment [8] is reported as 200 nM.
On to `OC1CCCCC1N1CCC(C2CCCCC2)CC1` (stereo not shown) [CHEMBL21309], for which the affinity in experiment [8] is reported as 40 nM.
On to `O=C1N(Cc2ccc(O)cc2)[C@H](Cc2ccccc2)[C@H](O)[C@@H](O)[C@@H](Cc2ccccc2)N1Cc1ccc(O)cc1` [CHEMBL35860], for which the Ki on HIV type 1 protease was 0.12 nM.
As to `C[C@@H]1OC(=O)[C@H]2C[C@H]3CCCC[C@H]3[C@H](/C=C\[C@H]3CCC[C@H](C)N3C)[C@@H]12` [CHEMBL58824], the IC50 in experiment [9] and in experiment [10] was 851 nM throughout.
`O=C1N(Cc2ccccc2)[C@@H](Cc2ccccc2)[C@H](O)[C@@H](O)[C@H](Cc2ccccc2)N1Cc1ccccc1` [CHEMBL148543]: at HIV type 1 protease, the Ki is 560 nM.
Take `NS(=O)(=O)c1cc2c(s1)SCCC2=O` [CHEMBL158261]: in the experiment with carbonic anhydrase II, the affinity is 3.6 nM.
With `NC1=NCCCSC1` [CHEMBL186856], the IC50 – broadly, the point on the concentration scale where inhibition reaches its midpoint – is 1200 nM in experiment [11], 2800 nM in experiment [12] and 10500 nM in [13].
As to `N[C@@]1(C(=O)O)C[S+]([O-])[C@H]2[C@H](C(=O)O)[C@H]21` (stereo partly shown) [CHEMBL218710], the Ki in experiment [6] is 508 nM; in experiment [7] it was 447 nM.
Turning to `C[C@@H]1CCCN1CCc1ccns1` [CHEMBL255141], the Ki on histamine H3 receptor is 17 nM.
Regarding `C[C@@H]1CCCN1CCc1ccccn1` [CHEMBL270807], the Ki at histamine H3 receptor was 200 nM.
Regarding `C[C@@H]1OC(=O)[C@@H]2C[C@@H]3CCCC[C@@H]3[C@@H](/C=C/[C@H]3CCC[C@H](C)N3C)[C@H]12` [CHEMBL301670], the IC50 in experiment [9] is 95.5 nM; in experiment [10] it was 427 nM.
`NC1=NCCCS1` [CHEMBL306541]: the figures for the IC50 in [11], in [12] and in experiment [13] were 2900 nM, 3200 nM and 7100 nM, respectively.
For the compound `NS(=O)(=O)c1cc2c(s1)S(=O)(=O)CCC2` [CHEMBL333193], the affinity with carbonic anhydrase II is 3.3 nM.
For the compound `CN(CCc1ccc2ccccc2c1)[C@H]1CCCC[C@H]1N1CCCC1` [CHEMBL606937], the IC50 at σ opioid receptor was 37 nM.
With `CN(CCc1ccc2c(c1)OCO2)[C@@H]1CCCC[C@@H]1N1CCCC1` [CHEMBL606938], the IC50 at σ opioid receptor was 34 nM.
On to `N#Cc1ccc(Cc2cc([C@@H]3O[C@H](CO)[C@@H](O)[C@H](O)[C@H]3O)ccc2Cl)cc1` [CHEMBL1807550], for which the IC50 in experiment [14] is 10 nM; in experiment [15], 10000 nM.
As for `CCOc1ccc(Cc2cc([C@@H]3O[C@H](CO)[C@@H](O)[C@H](O)[C@H]3O)ccc2Cl)cc1` [CHEMBL3125318], the IC50 in [14] was 3100 nM; in experiment [15], […].
In the case of `NC1CCCC1c1ccccc1` (stereo not shown) [cypenamine], the Ki on nAchR α3β4 was 2690 nM; on nAchR α4β4 it was 4110 nM; in [16], 4650 nM. For the same compound, the figures for the “ligand efficiency (LE)” value on nAchR α3β4 and at nAchR α4β4 (calculated from Ki) were 0.637 kcal/mol/heavy atom and 0.616 kcal/mol/heavy atom, respectively.

The record behind these values is paper PMC6075869 (Journal of medicinal chemistry, 2017).
